# Experimental data reported in ChEMBL document CHEMBL1134840, “Synthesis and antiviral activity of novel acyclic nucleoside analogues of 5-(1-azido-2-haloethyl)uracils” (J Med Chem, 2001).
# Legend:
# [1] = Cytotoxicity against human foreskin fibroblast cell proliferation; assay type: cell-based; conditions: human foreskin fibroblast cells (proliferating)
# Summary of the method: (§1)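 Proliferating HFF cells; growth inhibition expressed as IC50. Compounds tested up to top concentrations of 130–310 μM.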
# Human betaherpesvirus 5 = assay: Antiviral activity against human cytomegalovirus; assay type: functional, organism-based
# Summary of the method: (§2)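 CPE inhibition and plaque reduction assays in human foreskin fibroblast (HFF) or Vero cells, run under the NIH Antiviral Research Branch program. Virus strains: HCMV AD-169, HSV-2 MS, VZV Ellen. Acyclovir or ganciclovir served as reference drug.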
# [2] = Inhibitory activity against human foreskin fibroblast cell proliferation; assay type: functional, cell-based; summary of the method: as §1
# [3] = In vitro cytotoxicity against stationary phase human foreskin fibroblast cells; assay type: cell-based
# Summary of the method: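 Stationary-phase HFF cells; cytotoxicity read by neutral red uptake and expressed as CC50. Compounds tested up to top concentrations of 240–340 μM.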
# [4] = In vitro cytotoxicity against stationary phase vero cells; assay type: cell-based; conditions: chlorocebus sabaeus
# Summary of the method: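 Stationary-phase Vero cells; cytotoxicity read by MTT assay and expressed as CC50. Compounds tested up to top concentrations of 260–620 μM.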
# Human alphaherpesvirus 3 = assay: In vitro antiviral activity against Varicella zoster virus; assay type: functional, organism-based; summary of the method: as §2
# Human alphaherpesvirus 2 = assay: In vitro antiviral activity against Herpes simplex virus type 2; assay type: functional, organism-based; summary of the method: as §2
# Human alphaherpesvirus 1 = assay: In vitro antiviral activity against Herpes simplex virus type 1; assay type: functional, organism-based
# Summary of the method: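 HSV-1 strains tested: KOS and E-377 (both TK+), and the TK-deficient mutant KOSSB in Vero cells. E-377 was assayed by CPE inhibition and plaque reduction under the NIH program. Acyclovir or ganciclovir served as reference.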
# Anas sp. = assay: (§3) In vitro antiviral activity against duck hepatitis B virus (DHBV); assay type: functional, organism-based
# Summary of the method: (§4)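 Virus replication inhibition measured in primary hepatocyte cultures prepared from congenitally DHBV-infected ducks.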
# Hepatitis B virus = assay: as §3; assay type: functional, organism-based; summary of the method: as §4
Structure (SMILES),IC50 [2],CC50 [3],CC50 [4],other results
[N-]=[N+]=NC(CI)c1cn(CCC(CO)CO)c(=O)[nH]c1=O (configuration not stated),> 310 µM,,,IC50 [1]: > 260 µM; EC50 (Human betaherpesvirus 5): 14.4 µM
[N-]=[N+]=NC(CCl)c1cn(CCC(CO)CO)c(=O)[nH]c1=O (configuration not stated),> 310 µM,> 240 µM,> 260 µM,
[N-]=[N+]=NC(CI)c1cn(COC(CO)CO)c(=O)[nH]c1=O (configuration not stated),> 130 µM,> 240 µM,> 260 µM,EC50 (Human alphaherpesvirus 3): 2.4 µM
[N-]=[N+]=NC(CBr)c1cn(COC(CO)CO)c(=O)[nH]c1=O (configuration not stated),> 130 µM,> 240 µM,> 260 µM,
[N-]=[N+]=NC(CI)c1cn(COCCO)c(=O)[nH]c1=O (configuration not stated),> 130 µM,> 240 µM,> 260 µM,
[N-]=[N+]=NC(CBr)c1cn(COCCO)c(=O)[nH]c1=O (configuration not stated),> 130 µM,> 240 µM,> 260 µM,
[N-]=[N+]=NC(CCl)c1cn([C@H]2C[C@H](O)[C@@H](CO)O2)c(=O)[nH]c1=O (some centres not stated),,,,EC50 (Human alphaherpesvirus 2): 2.9 µM; EC50 (Human alphaherpesvirus 3): 4.5 µM; EC50 (Human alphaherpesvirus 1): 0.06 µM; EC50 (Anas sp.): 15 µM
[N-]=[N+]=NC(CBr)c1cn([C@H]2C[C@H](O)[C@@H](CO)O2)c(=O)[nH]c1=O (some centres not stated),,,,EC50 (Anas sp.): 2.6 µM
[N-]=[N+]=NC(CCl)c1cn([C@@H]2O[C@H](CO)[C@@H](O)[C@@H]2O)c(=O)[nH]c1=O (some centres not stated),,,,EC50 (Human alphaherpesvirus 3): 0.08 µM; EC50 (Human betaherpesvirus 5): 1.45 µM; EC50 (Human alphaherpesvirus 1): 0.46 µM
[N-]=[N+]=NC(CCl)c1cn(COC(CO)CO)c(=O)[nH]c1=O (configuration not stated),> 130 µM,> 240 µM,> 260 µM,
[N-]=[N+]=NC(CCl)c1cn(COCCO)c(=O)[nH]c1=O (configuration not stated),> 130 µM,> 240 µM,> 260 µM,
[N-]=[N+]=NC(CBr)c1cn(CCC(CO)CO)c(=O)[nH]c1=O (configuration not stated),> 270 µM,> 240 µM,> 260 µM,EC50 (Human betaherpesvirus 5): 2.7 µM
Nc1nc2c(ncn2COCCO)c(=O)[nH]1 [ACYCLOVIR],,,,EC50 (Human alphaherpesvirus 3): 2.6 µM
Nc1nc2c(ncn2COC(CO)CO)c(=O)[nH]1 [GANCICLOVIR],156 µM,,,EC50 (Human betaherpesvirus 5): 0.23 µM; EC50 (Hepatitis B virus): 4 µM
Nc1nc(O)c2ncn(CCC(CO)CO)c2n1 [PENCICLOVIR],,,,EC50 (Hepatitis B virus): 0.7 µM
